{"source": "paper PMC8945396", "about": "(ACS Nano, 2022)", "key": {"[1]": {"system": "Arabidopsis thaliana leaf upper epidermal and palisade mesophyll cells", "assay": "Cell penetration and translocation of TAMRA-labeled CPPs after spraying", "format": "in vivo", "details": "0.1 μg/mL sprayed; 30, 90, 150 min post spraying; CLSM, n = 8 ROIs"}, "[2]": {"system": "epidermal cells of tomato leaves", "assay": "Translocation of TAMRA-labeled CPPs after spraying", "format": "in vivo, Solanum lycopersicum", "details": "compared among BP100, dR9, KH9, KAibA; 30, 90, 150 min; 10 ROIs", "procedure,_shortened": "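Tomato (cv. Micro-Tom) grown in soil with vermiculite at 25 °C, 16/8 h light/dark, 80 μmol photons m–2 s–1, 50% RH for 5–8 weeks; plants with 5–6 expanded leaves. Leaves were water-washed and dried 3–4 h, then sprayed with TAMRA-labeled peptides and lidded. Before imaging, leaves were rinsed 5 × 1 mL water. TAMRA fluorescence intensity was read by confocal microscopy, ex/em 555/580 nm.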"}, "[3]": {"system": "soybean leaf epidermal and palisade mesophyll cells", "assay": "Translocation of TAMRA-labeled CPPs after spraying", "format": "in vivo, Glycine max", "details": "cv. Enrei; 30, 90, 150 min post spraying; CLSM, 6 ROIs"}, "[4]": {"system": "transgenic tomato leaf cells overexpressing GFP", "assay": "Transfection of Cy3-labeled pBI221/CPP complexes after spraying", "format": "in vivo, Solanum lycopersicum", "details": "as Cy3-labeled pBI221/CPP complex, N/P ratio = 2.0; 2 h post spraying; n = 15 ROIs"}}}
{"substance": "d-(RRRRRRRRR) [TAMRA-labeled dR9]", "values": [{"measurement": "penetration efficiency into the palisade mesophyll", "setting": "[1]", "result": "higher penetration efficiency into the palisade mesophyll than the other CPPs"}, {"measurement": "translocation efficiency in epidermal cells of tomato leaves", "setting": "[2]", "result": "greatest translocation efficiency"}]}
{"substance": "(Lys(Aib)Ala)5 [TAMRA-labeled KAibA]", "values": [{"measurement": "translocation efficiency into the palisade mesophyll of soybean leaves", "setting": "[3]", "result": "higher translocation efficiency into the palisade mesophyll than the other CPPs"}]}
{"substance": "KHKHKHKHKHKHKHKHKHKKLFKKILKYL [KH9-BP100]", "values": [{"measurement": "transfection efficiency of plasmid DNA molecules after spraying", "setting": "[4]", "result": "higher transfection efficiency"}]}
